The source made the active and inactive calls. The calls are words filed in the database; no cut-off is given here.

Test [1] relates to Human immunodeficiency virus 1. The test is described as follows: Ability to protect CD4+ ATH8 cells from cytopathogenic effects of HIV-1; Inactive. The class given is functional, organism-based. The conditions noted are these: ATH-8. Background: Protection from cytopathic effect is a common read-out in antiviral testing.
For test [2], the system named is H9. The test is described as follows: Percentage of gag protein expression using H9 cells at 100 uM on 7th day. Format: functional, Homo sapiens. A digest of the protocol: (§1)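 H9 cells (105) were infected with HIV-1 (500 virus particles per cell) and cultured without or with drug at the stated concentration. On days 7, 10 and 12, the percentage of cells expressing HIV-1 p24 gag protein was scored by indirect immunofluorescence with murine monoclonal antibody M26.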

For test [3], the system named is H9. The test is described as follows: Percentage of gag protein expression using H9 cells at 50 uM on 7th day. The class given is functional, Homo sapiens. The essentials:
as §1

The test system of test [4] is H9. Put plainly: Percentage of gag protein expression using H9 cells at 20 uM on 7th day. Format: functional, Homo sapiens. The essentials:
as §1

Test [5] concerns H9 (Homo sapiens). The test is described as follows: Percentage of gag protein expression using H9 cells at 0 uM on 12th day.
For test [6], the system named is H9. The test is described as follows: Percentage of gag protein expression using H9 cells at 100 uM on 12th day. Format: functional, Homo sapiens. The essentials: as §1
For test [7], the system named is H9. Put plainly: Percentage of gag protein expression using H9 cells at 50 uM on 12th day. The class given is functional, Homo sapiens. A digest of the protocol: as §1
Test [8] concerns H9. The test is described as follows: Percentage of gag protein expression using H9 cells at 5 uM on 10th day. The class given is functional, Homo sapiens. A digest of the protocol:
as §1

In test [9] the test system is H9. Put plainly: Percentage of gag protein expression using H9 cells at 20 uM on 10th day. Format: functional, Homo sapiens. A digest of the protocol:
as §1

Test [10] relates to H9. The test is described as follows: Percentage of gag protein expression using H9 cells at 200 uM on 12th day. Format: functional, Homo sapiens. The essentials: as §1
For test [11], the system named is H9. The test is described as follows: Percentage of gag protein expression using H9 cells at 200 uM on 10th day. Format: functional, Homo sapiens. A digest of the protocol:
as §1

The test system of test [12] is H9. Put plainly: Percentage of gag protein expression using H9 cells at 100 uM on 10th day. The class given is functional, Homo sapiens. A digest of the protocol:
as §1

In test [13] the test system is H9 (Homo sapiens). The test is described as follows: Percentage of gag protein expression using H9 cells at 0 uM on 10th day.
Test [14] relates to H9. Put plainly: Percentage of gag protein expression using H9 cells at 20 uM on 12th day. Format: functional, Homo sapiens. A digest of the protocol:
as §1

The test system of test [15] is H9. Put plainly: Percentage of gag protein expression using H9 cells at 5 uM on 7th day. The class given is functional, Homo sapiens. A digest of the protocol: as §1
The subject of test [16] is H9. The test is described as follows: Percentage of gag protein expression using H9 cells at 200 uM on 7th day. Format: functional, Homo sapiens. A digest of the protocol: as §1
Test [17] concerns H9. Put plainly: Percentage of gag protein expression using H9 cells at 50 uM on 10th day. Format: functional, Homo sapiens. A digest of the protocol: as §1
For test [18], the system named is H9. The test is described as follows: Percentage of gag protein expression using H9 cells at 5 uM on 12th day. Format: functional, Homo sapiens. The essentials: as §1
Test [19] concerns H9. The test is described as follows: Percentage of gag protein expression using H9 cells at 0 uM on 7th day. The class given is functional, Homo sapiens. A digest of the protocol:
as §1

The subject of test [20] is Human immunodeficiency virus 1. The test is described as follows: Ability to protect CD4+ ATH8 cells from cytopathogenic effects of HIV-1; No effect. The settings on record: ATH-8. Format: functional, organism-based.
Test [21] concerns Human immunodeficiency virus 1. The test is described as follows: Ability to protect CD4+ ATH8 cells from cytopathogenic effect of HIV-1; Active. The conditions noted are these: ATH-8. Format: functional, organism-based.

In the case of `Nc1ncnc2c1ncn2[C@@H]1O[C@H](CO)C[C@H]1F`, the result in [1] was inactive.

As for `Nc1ncnc2c1ncn2[C@@H]1O[C@H](CO)C[C@@H]1F` [LODENOSINE], the Expression in test [2] was 10%; in test [3], 18%; in test [4] it was 61%; in test [5], 79%; in test [6], 50%; in test [7], 19%. Moreover, the Expression in test [8] amounted to 73%; in test [9] it was 37%; in test [10] it was 0%; in test [11], 0%; in test [12] it was 34%; in test [13], 71%. The Expression in test [14] is 53%; in test [15], 58%; in [16] it was 0%; in [17] it was 20%; in test [18] it was 66%; in test [19] it was 79%.

With `Nc1ncnc2c1ncn2[C@H]1CC[C@@H](CO)O1`, the Expression in test [2] came out at 0%; in [3] it was 0%; in test [4], 1%; in test [5] it was 84%; in test [6] it was 0%; in test [7], 2%. The Expression in [8] is reported as 48%; in [9], 0%; in test [10], 0%; in [11] it was 0%; in test [12], 0%; in test [13], 70%. In addition, the Expression in [14] is 8%; in [15] it was 48%; in test [16], 0%; in [17], 0%; in test [18], 86%; in test [19], 79%. Also, the result in [20] was inactive.

Turning to `O=c1[nH]cnc2c1ncn2[C@H]1CC[C@@H](CO)O1` [DIDANOSINE], the Expression in [2] amounted to 0%; in test [3], 0%; in [4] it was 9%; in test [5], 83%; in [6] it was 0%; in [7], 3%. Also, the Expression in test [8] is reported as 53%; in test [9], 30%; in test [10], 0%; in test [11] it was 0%; in [12], 0%; in test [13], 73%. In addition, the Expression in test [14] was 48%; in test [15], 73%; in [16], 0%; in test [17], 0%; in test [18] it was 74%; in test [19] it was 76%. In test [21], the outcome was Active.

As for `OCC1CC(F)C(n2cnc3c(O)ncnc32)O1` (stereo unspecified), the Expression in test [2] is on record as 34%; in [3], 23%; in test [4], 58%; in test [5], 74%; in [6], 53%; in [7], 57%. For the same compound, the Expression in test [8] amounted to 82%; in test [9] it was 52%; in [10], 60%; in test [11], 10%; in test [12], 12%; in test [13], 71%. Besides, the Expression in [14] is 61%; in test [15], 54%; in test [16] it was 7%; in test [17] it was 24%; in test [18], 61%; in test [19], 76%. Further, in [21], the outcome was Active.

(Values after ChEMBL document CHEMBL1124730, “Acid-stable 2'-fluoro purine dideoxynucleosides as active agents against HIV” (1990).)
